# Bioassay records (PubChem BioAssay)
# E-sel inducer – induces E-selectin expression in human endothelial cells; P16581; HUVEC E-selectin immunofluorescence imaging; normalized: neutral wells 0, TNF-alpha wells 100; activation, % at 7.58 µM; 0.37% of 260,000 active;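 active = mean E-selectin-positive cell signal at least 10% of the positive control, reached in at least 60% of replicates, without over 20% cell loss; inconclusive = no rule given, readout overlaps actives, possibly toxicity-flagged; inactive = the rest, including those meeting only one limit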
#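 System: HUVEC, human umbilical vein endothelial cells; quantity: 3,000 cells/well; buffer or medium: EGM-2 medium, gelatin-coated wells; dosing: single-point compound dose; detection: immunofluorescence imaging; evaluation: % PE-positive cells; benchmarks: TNF-alpha, DMSO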
# XiGFP reactiv – activators of X-chromosome reactivation in mouse fibroblasts; XiGFP mouse fibroblasts, % GFP-positive cells imaging, 3 d; cells co-treated with 5-aza-dC sensitizer; scaled so ellipticine positive control = 100%; 0.055% of 360,000 active; activation, % at 7.58 µM;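 active = mean normalized replicate activation at least 10% and every replicate at or above 10%; inconclusive = only one of the two criteria met; inactive = mean below 10% and not all replicates reach 10%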;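 note: 0% = median of on-plate neutral control wells and 100% = ellipticine 6 µM median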
#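 Schedule: 3 d treatment, 15 min room-temperature fixation; system: 68-5-11 XiGFP fibroblast line; buffer or medium: DMEM plus 5-aza-dC sensitizer; control set: ellipticine 6 µM positive control; compound: one concentration, pinned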
# FGF22 binding – FGF22 (human) thermal shift binding; activity (Tm shift, normalised), % at 9.99 µM; Q9HCT0; AID 651658; 1.5% of 340,000 active; recombinant FGF22 thermal shift, SYPRO orange fluorescence; percent of sucrose octasulfate shift, DMSO zero;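 active = mean Tm shift, scaled 0 neutral to 100 positive control, at about 1.3% or above, every replicate too, limit read from the data; inconclusive = no clear call, values can overlap the other calls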
# Target sequence (Q9HCT0 whole entry, looked up): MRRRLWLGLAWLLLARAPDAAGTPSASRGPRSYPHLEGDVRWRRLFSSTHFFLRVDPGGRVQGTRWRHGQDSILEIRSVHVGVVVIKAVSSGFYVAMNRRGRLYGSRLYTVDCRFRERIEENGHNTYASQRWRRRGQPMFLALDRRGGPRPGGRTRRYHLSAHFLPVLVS
# DENV2 CPE rescue – DENV2-induced cell death inhibition; DENV2-infected cells, cytopathic effect rescue, plate reader; CPE inhibition, % at 9.99 µM; 1.7% of 350,000 active; AID 651640; in the data active = CPE inhibition above about 20%, passing the limit was not always enough; inconclusive = no clear call, values can overlap the other calls; tested in BHK-21 cells;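 note: 0% = median of neutral control wells and 100% = median of positive control wells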
# C2C12 statin – protects C2C12 myotubes from simvastatin toxicity. ATP luminescence, 48 h; scaled: DMSO 0, geranylgeraniol control 100. rescue of ATP level, % at 7.49 µM. 0.78% of 330,000 active. AID 602340;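 active = mean ATP rescue above about 67%, or every replicate alone reaching that limit, limit read from the data, passing the limit was not always enough; inconclusive = no clear call, values can overlap the other calls; inactive = mean under the limit and some replicate under it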;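 note: myotubes were challenged with 10 µM simvastatin during compound exposure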
# PglD DTNB – PglD (C. jejuni) enzyme inhibition | purified PglD enzyme, DTNB colorimetric CoA detection | 0.098% of 360,000 active | inhibition, % at 12.5 µM | AID 602405; in the data active = inhibition above about 16%, passing the limit was not always enough; inconclusive = no clear call, values can overlap the other calls
# The depositor's hits bear a star; ? = inconclusive; . = no result given. Rows were chosen to be rich in hits. Some 3.3% of all compounds tested hit in one or more screens of this group.
SMILES,E-sel inducer,XiGFP reactiv,FGF22 binding,DENV2 CPE rescue,C2C12 statin,PglD DTNB
COc1ccc(-c2noc(CCCC(=O)NCCc3ccccc3)n2)cc1OC,.,.,.,.,150.9*,5.1
COc1ccc2c3c([nH]c2c1)[C@@H](CO)N(C(=O)c1cccnc1)CC31CN(C(=O)c2cccnc2)C1,-0.3,0.0,-0.3,-0.1,.,.
CCOC(=O)c1sc(Nc2nc3c(OC)cccc3s2)nc1C,.,.,.,.,106.2*,-1.0
CC(C)NC(=O)Nc1ccc2c(c1)C(=O)N([C@@H](C)CO)C[C@H](C)[C@@H](CN(C)C(=O)Nc1ccc3c(c1)OCO3)OCCCC[C@H](C)O2,.,-0.1,-0.2,-3.2,.,-4.7
COC(=O)c1ccc(/C=N/Nc2nc(N3CCCCC3)nc(N3CCCCC3)n2)cc1,.,0.0,43.5*,-1.0,.,.
COc1ccc2c3c([nH]c2c1)[C@@H](CO)N(C(=O)c1cccc(F)c1)CC31CCN(C(=O)c2ccccc2)CC1,0.3,0.2,-0.1,-9.7,.,.
Cc1[nH]c2ccccc2c1/C=N/NC(=O)c1cc(-c2ccccc2)n[nH]1,16.6,0.0,0.5,?,.,-9.5
COc1ccc(-c2cc(C(=O)Nc3ccccc3)on2)cc1,1.4,-0.5,-0.1,1.2,.,.
O=C(C[C@@H]1CC[C@@H]2[C@H](COC[C@H](O)CN2C(=O)c2cnccn2)O1)NCc1ccc(Oc2ccccc2)cc1,0.2,0.2,-0.3,?,12.4,-3.3
O=C(C[C@@H]1C=C[C@H](NC(=O)Nc2ccc(F)cc2)[C@H](CO)O1)NCc1cccc(F)c1,-0.1,0.7,-0.2,?,2.9,-2.5
CN1c2ccc(-c3ccccc3F)cc2[C@H]2[C@H](CCN2C(=O)NC2CCCCC2)[C@H]1CO,0.4,0.0,.,-9.8,.,.
CO[C@H]1CN(C)C(=O)c2ccc(NC(C)=O)cc2OC[C@@H](C)N(C(=O)C2CCOCC2)C[C@H]1C,2.4,-0.4,0.0,0.3,-3.8,-3.9
CCCN1C[C@H](C)[C@@H](OC)CN(C)C(=O)c2ccc(NC(=O)C3CCC3)cc2OC[C@@H]1C,0.0,-0.1,-0.1,9.4,9.9,0.9
O=C(NCC1CC1)[C@@H]1[C@@H](CO)[C@@H]2Cn3c(ccc(-c4ccccc4)c3=O)[C@@H]2N1Cc1cocn1,-0.1,0.2,-0.3,-11.1,7.6,0.4
C[C@H]1CC=CC[C@H](c2ccccc2)NC(=O)[C@@H](Cc2ccccc2)N(C)C(=O)c2ccccc2O1 (mixture of isomers),.,0.0,.,.,.,.
CCOC(=O)c1sc(NCC2CCCO2)nc1C (configuration not stated),.,.,.,.,113.2*,1.2
CCCNC(=O)C1(C)CCCN(Cc2ccc(Cl)cc2)C1 (configuration not stated),.,-0.1,-0.4,0.7,20.3,5.5
CCCN1C[C@@H](C)[C@@H](OC)CN(C)C(=O)c2cc(NC(=O)c3cccc(F)c3)ccc2OC[C@@H]1C,0.0,-0.1,0.2,27.4*,-1.1,-1.3
C=C(C)Cn1c2ccc(NC(=O)NCC)cc2c(=O)n1C,0.1,0.0,0.4,3.1,7.8,-5.2
CCC(=O)N1CCC2(CC1)CN(S(C)(=O)=O)[C@H](CO)c1[nH]c3cc(OC)ccc3c12,.,0.1,.,.,.,.
COCCN1CCN(Cc2nc(C3(c4ccc(C)cc4)CCCC3)no2)CC1,5.5,0.0,43.2*,2.0,1.4,-5.7
COCc1cc(CN2CCCC(CNC(=O)c3ccc(F)cc3)C2)ccc1OC (configuration not stated),.,0.1,0.2,-3.0,.,.
CC1=NN(c2ccc(C)c(C)c2)C(=O)/C1=C\C=C\c1ccc([N+](=O)[O-])o1,.,0.0,43.3*,2.9,.,.
C[C@H]1CN([C@@H](C)CO)C(=O)c2cc(C#CCN(C)C)cnc2O[C@H]1CN(C)C(=O)c1cnccn1,0.3,0.0,-0.3,1.1,-8.0,4.1
Clc1cc(Br)ccc1OCCCn1ccnc1,.,0.0,0.0,36.6*,0.7,.
SMILES,E-sel inducer,XiGFP reactiv,FGF22 binding,DENV2 CPE rescue,C2C12 statin,PglD DTNB
C[C@@H]1CCCCO[C@@H](CN(C)C(=O)Nc2cccc3ccccc23)[C@H](C)CN([C@@H](C)CO)C(=O)c2cc(NS(C)(=O)=O)ccc2O1,0.2,-0.1,-0.8,13.8,.,-1.6
O=C(CNC(=O)c1ccco1)OCC(=O)c1ccccc1Cl,.,0.2,0.6,4.1,-3.3,1.2
CCCCC1=CC2=CC(=O)C(C)(OC(=O)CC)C(=O)C2=CN1c1cccc(C#N)c1 (configuration not stated),1.2,0.1,-0.2,25.8*,.,3.8
O=C(CN1CCN(Cc2ccccc2)CC1)N1CCCc2ccccc21,2.2,0.0,-0.2,2.6,-3.1,-1.2
COc1ccc(C(=O)Nc2ccccc2N2CCOCC2)cc1Br,.,.,.,.,117.3*,-2.6
C[C@@H]1CN([C@H](C)CO)C(=O)c2cc(NC(=O)Nc3ccc(F)cc3)ccc2O[C@@H](C)CCCCO[C@H]1CN(C)Cc1ccc2c(c1)OCO2,-0.2,-1.2,-0.5,-10.3,-397.9,-4.6
O=C(CC(c1ccccc1)c1ccco1)N1CCOCC1 (configuration not stated),.,.,.,.,128.4*,-1.9
CCNC(=O)C[C@@H]1CC[C@H]2[C@@H](COc3ccc(NC(=O)Nc4ccc(F)cc4)cc3C(=O)N2C)O1,84.2*,0.0,0.4,13.7,1.2,2.9
C[C@H](CO)N1C[C@H](C)[C@H](CN(C)C(=O)Nc2ccc(F)cc2)Oc2c(NC(=O)C3CC3)cccc2C1=O,0.1,0.1,.,34.6*,-18.3,-0.1
COc1ccc2c3c([nH]c2c1)[C@H](CO)N(C(=O)Nc1ccc(F)cc1)CC31CCN(S(=O)(=O)c2ccccc2)CC1,-0.6,0.1,.,?,.,.
C[C@@H]1CN([C@H](C)CO)C(=O)Cc2cc(NC(=O)CCCCCC(=O)Nc3ccccc3N)ccc2O[C@H]1CN(C)Cc1ccc(-c2ccccc2)cc1,0.6,0.1,-0.1,?,135.2*,-1.1
C[C@@H]1CN([C@@H](C)CO)C(=O)c2cc(NS(=O)(=O)c3ccc(Cl)cc3)ccc2O[C@@H](C)CCCCO[C@@H]1CN(C)C(=O)Nc1cccc2ccccc12,.,0.1,-0.1,-7.2,142.0*,0.0
Cc1cc(OC(=O)c2c(C)cc(OC(=O)c3c(C)cc(O)cc3O)cc2O)cc(O)c1C(=O)O,.,.,1.9*,5.5,-6.7,-4.3
CC(C)CC#Cc1cnc2c(c1)C(=O)N([C@@H](C)CO)C[C@@H](C)[C@H](CN(C)Cc1ccccc1F)O2,0.7,-0.8,0.8,-8.9,47.0,-0.5
C[C@@H]1CN([C@@H](C)CO)C(=O)c2cccc(NS(=O)(=O)c3cn(C)cn3)c2O[C@H]1CN(C)Cc1ccc(C(=O)O)cc1,-1.7,0.5,-0.1,3.1,.,-1.0
O=C(C[C@H]1CC[C@H]2[C@@H](COC[C@@H](O)CN2C(=O)Nc2ccc(F)cc2)O1)NC1Cc2ccccc2C1,-0.1,0.1,0.0,-3.1,-11.3,-1.3
C/C=C/c1cnc2c(c1)C(=O)N([C@@H](C)CO)C[C@@H](C)[C@H](CN(C)CC1CCOCC1)O2,.,0.0,.,.,.,.
COc1ccc(CC(=O)NCC2CCCN(Cc3ccc(OC(F)(F)F)cc3)C2)cc1 (configuration not stated),.,0.1,-0.2,20.0*,2.7,-3.1
CCOC(=O)c1sc(Nc2ccccc2)nc1C,.,.,.,.,-9.4,-0.5
C[C@@H]1CN([C@H](C)CO)C(=O)c2cc(C#CC3CC3)cnc2O[C@H]1CN(C)C(=O)Nc1ccccc1,0.7,-1.1,-0.1,31.3*,5.6,-2.6
CCNc1ccc(Br)cc(C(=O)/C=C/c2ccc(Cl)cc2Cl)c1=O,.,.,.,.,82.3*,4.4
